According to ChEMBL document CHEMBL4130474, “Spirotriazoline oxindoles: A novel chemical scaffold with in vitro anticancer properties” (Eur J Med Chem, 2017):

Legend:
MCF7 = experiment: Antiproliferative activity in human MCF7 cells incubated for 72 hrs by MTT assay; type: functional, cell-based; conditions: MCF7, 72 h
In short: (§1)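 Cells grown in RPMI 1640 with 10% FBS, penicillin/streptomycin; seeded at 2 × 10⁵ cells/mL, allowed to adhere 24 h, then exposed 72 h to compounds diluted in medium from DMSO stocks. MTT added after medium change, 3 h, formazan dissolved in DMSO, absorbance at 570 nm. Triplicate wells, at least 3 independent experiments; IC50 by non-linear regression.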

[1] = Selectivity index, ratio of IC50 for antiproliferative activity in HEK293T cells to IC50 for antiproliferative activity in human MCF7 cells; type: toxicity, cell-based; conditions: HEK293T cells versus MCF7 cells, read-out: Ratio IC50
In short: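 Ratio of HEK 293T IC50 to MCF-7 IC50 from 72 h MTT assays.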

MDA-MB-231 = experiment: Antiproliferative activity in human MDA-MB-231 cells incubated for 72 hrs by MTT assay; type: functional, cell-based; conditions: MDA-MB-231, 72 h; in short: as §1
[2] = Selectivity index, ratio of IC50 for antiproliferative activity in HEK293T cells to IC50 for antiproliferative activity in human p53 (-/-) human HCT116 cells; type: toxicity, cell-based; conditions: HEK293T cells versus p53 (-/-) HCT116 cells, read-out: Ratio IC50
[3] = Selectivity index, ratio of IC50 for antiproliferative activity in HEK293T cells to IC50 for antiproliferative activity in human p53 (+/+) human HCT116 cells; type: toxicity, cell-based; conditions: HEK293T cells versus p53 (+/+) HCT116 cells, read-out: Ratio IC50
HCT-116 [4] = experiment: Antiproliferative activity in p53 (+/+) human HCT116 cells incubated for 72 hrs by MTS assay; type: functional, cell-based; conditions: HCT-116, 72 h
In short: (§2)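 HCT116 p53(+/+) or p53(−/−) seeded at 1 × 10⁵ cells/mL, adhered 24 h, then treated 72 h with compounds diluted from DMSO stocks. Viability by MTS (CellTiter96 AQueous) with absorbance at 490 nm. Duplicate wells, three independent experiments; IC50 by non-linear regression.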

HEK-293T = experiment: Antiproliferative activity in human HEK293T cells incubated for 72 hrs by MTT assay; type: cell-based; in short: as §1
HCT-116 [5] = experiment: Antiproliferative activity in p53 (-/-) human HCT116 cells incubated for 72 hrs by MTS assay; type: functional, cell-based; conditions: HCT-116, 72 h; in short: as §2
[6] = Selectivity index, ratio of IC50 for antiproliferative activity in HEK293T cells to IC50 for antiproliferative activity in human MDA-MB-231 cells; type: toxicity, cell-based; conditions: HEK293T cells versus MDA-MB-231 cells, read-out: Ratio IC50
In short: (§3)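 Ratio of HEK 293T IC50 to MDA-MB-231 IC50 from 72 h MTT assays.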

[7] = Potency index, ratio of IC50 for antiproliferative activity in human MCF7 cells to IC50 for antiproliferative activity in human MDA-MB-231 cells; type: functional
[8] = Potency index, ratio of IC50 for antiproliferative activity in human p53 (-/-) human HCT116 cells to IC50 for antiproliferative activity in human MDA-MB-231 cells; type: functional
[9] = Potency index, ratio of IC50 for antiproliferative activity in human p53 (+/+) human HCT116 cells to IC50 for antiproliferative activity in human MDA-MB-231 cells; type: functional
[10] = Potency index, ratio of IC50 for antiproliferative activity in human MDA-MB-231 cells to IC50 for antiproliferative activity in human MCF7 cells; type: functional
In short: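 Ratio of MDA-MB-231 IC50 to MCF-7 IC50 from 72 h MTT assays.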

[11] = […], ratio of IC50 for antiproliferative activity in HEK293T cells to IC50 for antiproliferative activity in human MDA-MB-231 cells; type: toxicity, cell-based; conditions: HEK293T cells versus MDA-MB-231 cells, read-out: Ratio IC50; in short: as §3

Structure (SMILES)	IC50 (MCF7)	selectivity ratio [1]	IC50 (MDA-MB-231)	selectivity ratio [2]	selectivity ratio [3]	IC50 (HCT-116 [4])	IC50 (HEK-293T)	IC50 (HCT-116 [5])	selectivity ratio [6]	Ratio IC50 [7]	Ratio IC50 [8]	Ratio IC50 [9]	Ratio IC50 [10]	selectivity ratio [11]
O=C1Nc2ccc(Cl)cc2[C@]12[C@@H](c1ccccc1)C(c1ccccc1)=NN2c1ccccc1	37.7 µM													
COc1ccc(C2=NN(c3ccccc3)C3(C(=O)Nc4ccc(Br)cc43)N2c2cccc(Cl)c2)cc1 (stereo not drawn)	12.3 µM	< 2	14.1 µM	< 2	< 2	22.2 µM	25.9 µM	25.8 µM						
O=C1Nc2ccc(Br)cc2C12N(c1ccccc1)N=C(c1cccc(Cl)c1)N2c1cccc(Cl)c1 (stereo not drawn)	8 µM	< 2	10.2 µM	< 2	< 2	12.6 µM	12.5 µM	13 µM						
O=C1Nc2ccc(Br)cc2C12N(c1cccc(Cl)c1)N=C(c1cccc(Cl)c1)N2c1cccc(Cl)c1 (stereo not drawn)	6.9 µM	< 2	7 µM	< 2	< 2	10.2 µM	9 µM	9 µM						
O=C1Nc2ccc(Br)cc2C12N(c1ccccc1)N=C(c1ccccc1)N2c1ccc(Cl)cc1 (stereo not drawn)	16.8 µM	< 2	5.2 µM	< 2	< 2	16.3 µM	21.6 µM	18.2 µM	≥ 2.4	>=2.4	>=2.4	>=2.4		
O=C1Nc2ccccc2C12N(c1ccccc1)N=C(c1cccc(Cl)c1)N2c1ccc(Cl)cc1 (stereo not drawn)	13.1 µM	< 2	11.6 µM	< 2	< 2	17.4 µM	20.5 µM	16.1 µM						
O=C1Nc2ccc(Br)cc2[C@]12[C@@H](c1ccccc1)C(c1ccccc1)=NN2c1ccccc1	7.3 µM	> 13.7	> 100 µM				> 100 µM						> 13.7	
O=C1Nc2ccc(Br)cc2C12N(c1ccccc1)N=C(c1ccc(Cl)cc1)N2c1cccc(Cl)c1 (stereo not drawn)	10.1 µM	< 2	14.6 µM	< 2	< 2	10.8 µM	20.3 µM	10.8 µM						
O=C1Nc2ccc(Br)cc2C12N(c1ccc(Cl)cc1)N=C(c1ccccc1)N2c1cccc(Cl)c1 (stereo not drawn)	11.4 µM	< 2	15 µM	< 2	< 2	15 µM	16.2 µM	17.2 µM						
O=C1Nc2ccc(Cl)cc2C12N(c1ccccc1)N=C(c1ccccc1)N2c1ccccc1 (stereo not drawn)	19.1 µM	< 2	11.7 µM	< 2	< 2	21.6 µM	32.6 µM	22.1 µM						
O=C1Nc2ccccc2C12N(c1ccccc1Cl)N=C(c1ccccc1)N2c1ccc(Cl)cc1 (stereo not drawn)	28.4 µM		24.8 µM											
O=C1Nc2ccccc2C12N(c1ccccc1)N=C(c1ccccc1)N2c1ccc(Cl)cc1 (stereo not drawn)	24.1 µM	2.5 to 4.1	10.7 µM	2.5 to 4.1	2.5 to 4.1	15 µM	> 100 µM	18.5 µM						≥ 2.5
O=C1Nc2ccc(Br)cc2C12N(c1ccccc1Cl)N=C(c1ccccc1)N2c1cccc(Cl)c1 (stereo not drawn)	10.2 µM	< 2	11.7 µM	< 2	< 2	21.5 µM	20.9 µM	31.6 µM						
O=C1Nc2c(Br)cccc2C12N(c1ccccc1)N=C(c1ccccc1)N2c1ccccc1 (stereo not drawn)	21.8 µM		23.7 µM											
O=C1Nc2ccccc2C12N(c1ccccc1)N=C(c1ccccc1)N2c1cccc(Cl)c1 (stereo not drawn)	13.7 µM	< 2	12.5 µM	< 2	< 2	19.9 µM	25.7 µM	22.1 µM						
